Calls of active or inactive are those of the source. The calls are words filed in the database; no cut-off is given here.
Assays:
[1] = target: T1, Beta-glucuronidase (Homo sapiens) (UniProt P08236); test: Inhibition of beta-glucuronidase at 10 uM
T1 sequence (whole entry): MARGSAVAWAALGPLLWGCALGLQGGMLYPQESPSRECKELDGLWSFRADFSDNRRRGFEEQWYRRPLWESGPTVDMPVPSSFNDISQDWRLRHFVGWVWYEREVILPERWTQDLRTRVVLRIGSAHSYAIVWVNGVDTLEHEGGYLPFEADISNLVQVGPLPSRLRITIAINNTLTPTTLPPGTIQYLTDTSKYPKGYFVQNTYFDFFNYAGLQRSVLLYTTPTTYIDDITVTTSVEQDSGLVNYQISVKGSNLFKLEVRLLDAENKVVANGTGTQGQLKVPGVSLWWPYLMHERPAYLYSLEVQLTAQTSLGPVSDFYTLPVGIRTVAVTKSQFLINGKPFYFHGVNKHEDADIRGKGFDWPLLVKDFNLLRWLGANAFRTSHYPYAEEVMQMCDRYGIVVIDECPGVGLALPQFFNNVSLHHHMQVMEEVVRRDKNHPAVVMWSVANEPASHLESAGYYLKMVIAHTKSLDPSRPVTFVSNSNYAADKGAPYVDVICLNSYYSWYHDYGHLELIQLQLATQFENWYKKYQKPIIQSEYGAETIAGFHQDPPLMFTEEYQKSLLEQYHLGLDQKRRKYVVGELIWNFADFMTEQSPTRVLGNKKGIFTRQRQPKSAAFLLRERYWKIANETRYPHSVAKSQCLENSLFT
Summary of the method: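 Test sample from a 1 mM stock in 0.1 M acetate buffer pH 7.4 was preincubated 5 min at 37 °C with 2.5 mM p-nitrophenyl β-D-glucopyranosiduronic acid. β-Glucuronidase was then added and the mixture incubated 30 min. The reaction was stopped with 0.5 N NaOH and read at 410 nm. Salicylic acid (1 mM) was the reference. Values are means of n = 2.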

[2] = Inhibition of trypsin at 10 uM
Summary of the method: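 Trypsin (0.075 mg/mL) was preincubated 20 min with test sample from a 1 mM stock. The reaction was stopped with 5% trichloroacetic acid and centrifuged. Acid-soluble protein was measured by the Lowry method. Salicylic acid (10^-6 M) was the reference. Values are means of n = 2.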

[3] = target: T2, Prostaglandin G/H synthase 2 (Ovis aries) (UniProt P79208); test: Inhibition of ovine COX2 at 1 mM by colorimetric assay
T2 sequence (whole entry): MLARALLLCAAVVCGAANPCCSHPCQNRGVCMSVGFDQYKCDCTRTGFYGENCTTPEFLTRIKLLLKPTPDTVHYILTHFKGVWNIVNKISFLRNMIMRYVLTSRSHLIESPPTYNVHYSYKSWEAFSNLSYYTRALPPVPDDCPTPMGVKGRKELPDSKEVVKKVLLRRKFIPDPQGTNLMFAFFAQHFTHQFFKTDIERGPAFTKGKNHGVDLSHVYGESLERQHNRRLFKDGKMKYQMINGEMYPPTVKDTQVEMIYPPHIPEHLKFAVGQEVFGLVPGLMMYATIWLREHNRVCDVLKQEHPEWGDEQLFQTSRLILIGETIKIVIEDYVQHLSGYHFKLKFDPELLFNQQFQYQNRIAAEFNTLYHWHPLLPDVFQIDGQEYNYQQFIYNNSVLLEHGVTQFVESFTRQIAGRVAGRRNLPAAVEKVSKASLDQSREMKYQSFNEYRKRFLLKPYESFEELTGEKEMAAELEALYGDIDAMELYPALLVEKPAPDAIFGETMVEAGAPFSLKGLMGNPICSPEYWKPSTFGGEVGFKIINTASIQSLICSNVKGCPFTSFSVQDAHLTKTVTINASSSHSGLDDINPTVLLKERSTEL
Summary of the method: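 Ovine COX-2 was tested with a colorimetric screening kit. Enzyme, heme and assay buffer were preincubated 5 min at 25 °C with test sample added from a 1 mM solution. Colorimetric substrate and arachidonic acid were then added, followed by a further 5 min at 25 °C. Absorbance was read at 590 nm, and % activity = inhibitor-well/no-inhibitor-well absorbance × 100. Values are means of n = 2.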

[4] = system: Radical scavenging activity; test: Antioxidant activity assessed as DPPH radical scavenging activity at 10 uM; type: functional
Summary of the method: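 Test sample from a 1 mM stock in absolute ethanol was mixed with DPPH radical (10^-4 M in absolute ethanol). Absorbance was read at 517 nm after 20 min. Quercetin served as reference. Values are means of n = 2.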

[5] = target: T3, Prostaglandin G/H synthase 1 (Ovis aries) (UniProt P05979); conditions: at 1 mM
T3 sequence (whole entry): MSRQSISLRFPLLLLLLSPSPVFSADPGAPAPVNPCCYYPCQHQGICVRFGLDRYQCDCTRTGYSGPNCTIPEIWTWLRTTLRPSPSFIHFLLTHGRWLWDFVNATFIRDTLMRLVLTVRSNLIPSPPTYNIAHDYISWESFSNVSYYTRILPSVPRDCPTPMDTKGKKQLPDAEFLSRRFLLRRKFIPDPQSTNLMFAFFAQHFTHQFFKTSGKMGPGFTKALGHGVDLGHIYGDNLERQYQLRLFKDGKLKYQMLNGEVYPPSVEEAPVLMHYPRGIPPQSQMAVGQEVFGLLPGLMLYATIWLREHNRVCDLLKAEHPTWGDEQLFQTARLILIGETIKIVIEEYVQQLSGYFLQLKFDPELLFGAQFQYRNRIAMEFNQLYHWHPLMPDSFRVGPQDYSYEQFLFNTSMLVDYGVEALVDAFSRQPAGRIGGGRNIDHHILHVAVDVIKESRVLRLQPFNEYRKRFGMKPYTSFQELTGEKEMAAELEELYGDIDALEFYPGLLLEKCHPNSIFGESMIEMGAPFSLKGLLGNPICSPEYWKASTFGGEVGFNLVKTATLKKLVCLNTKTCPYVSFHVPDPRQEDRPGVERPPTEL

| Structure (SMILES) | inhibition [1] | inhibition [2] | inhibition [3] [%] | Activity [4] | inhibition [5] [%] |
| --- | --- | --- | --- | --- | --- |
| COc1cc(OC)c(C(=O)/C=C/c2ccccc2F)c(O)c1CN1CCCCC1 | 56.6% | 1.4% | 19.9 | inactive |  |
| COc1cc(OC)c(C(=O)/C=C/c2cccc(Br)c2)c(O)c1CN1CCCCC1 | 15.4% | 2.8% | 87.5 | 33% | 21.7 |
| COc1cc(OC)c(C(=O)/C=C/c2ccccc2Br)c(O)c1CN1CCCCC1 | 39.9% | 2.1% | 69.8 | 58.3% |  |
| COc1cc(OC)c(C(=O)/C=C/c2cccc(Cl)c2)c(O)c1CN1CCOCC1 | 13.9% | 1.1% | 48.2 | 21.9% |  |
| COc1cc(OC)c(C(=O)/C=C/c2cccc(F)c2)c(O)c1CN1CCN(C)CC1 | 26.7% | inactive | 24.6 | 18.4% |  |
| COc1cc(OC)c(C(=O)/C=C/c2cccc(F)c2)c(O)c1CN1CCOCC1 | 10.8% | 19.5% | 38.9 | 24% |  |
| O=C(O)c1ccccc1O | 23.3% | 89.2% |  |  |  |
| COc1cc(OC)c(C(=O)/C=C/c2cccc(Br)c2)c(O)c1CN1CCOCC1 | 29.3% | 1.2% | 22.4 | 10.1% |  |
| O=c1c(O)c(-c2ccc(O)c(O)c2)oc2cc(O)cc(O)c12 |  |  |  | 86.3% |  |
| COc1cc(OC)c(C(=O)/C=C/c2ccccc2Cl)c(O)c1CN1CCCCC1 | 31.2% | 0.7% | 91.5 | 18.4% | 30.4 |
| COc1cc(OC)c(C(=O)/C=C/c2cccc(F)c2)c(O)c1CN1CCCC1 | 19.4% | 1.3% | 21.4 | 11.7% |  |
| COc1cc(OC)c(C(=O)/C=C/c2cccc(Cl)c2)c(O)c1CN1CCN(C)CC1 | 23.7% | 1.3% | 77.8 | 5.2% | 28.7 |
| COc1cc(OC)c(C(=O)/C=C/c2ccccc2Cl)c(O)c1CN1CCOCC1 | 48.1% | inactive | 25.6 | 24.8% |  |
| COc1cc(OC)c(C(=O)/C=C/c2ccccc2F)c(O)c1CN1CCOCC1 | 21.8% | 2% | 27.1 | 19.2% |  |
| CC(=O)Oc1ccccc1C(=O)O |  |  | 35.1 |  |  |
| COc1cc(OC)c(C(=O)/C=C/c2cccc(Cl)c2)c(O)c1CN1CCCCC1 | 66% | 0.5% | 87.9 | 20.9% | 25.2 |
| COc1cc(OC)c(C(=O)/C=C/c2cccc(Br)c2)c(O)c1CN1CCCC1 | 59.8% | 1.3% | 19.9 | 35.7% |  |
| COc1cc(O)c(CN2CCCC2)c(O)c1C(=O)/C=C/c1ccccc1F | inactive | 1.2% | 21.4 | 32.9% |  |
| COc1cc(OC)c(C(=O)/C=C/c2ccccc2Cl)c(O)c1CN1CCCC1 | 32.4% | 0.8% | 42.5 | 7.89% |  |
| COc1cc(OC)c(C(=O)/C=C/c2cccc(Cl)c2)c(O)c1CN1CCCC1 | 14.8% | 0.9% | 29.6 | 3.1% |  |
| COc1cc(OC)c(C(=O)/C=C/c2cccc(F)c2)c(O)c1CN1CCCCC1 | 7.06% |  | 21.7 | 14.6% |  |
| COc1cc(OC)c(C(=O)/C=C/c2ccccc2Cl)c(O)c1CN1CCN(C)CC1 | 35.5% | 0.1% | 68.8 | 10.8% | 11.9 |
| COc1cc(OC)c(C(=O)/C=C/c2ccccc2Br)c(O)c1CN1CCCC1 | 34.7% | 1.5% | 20.4 | 25% |  |
| COc1cc(OC)c(C(=O)/C=C/c2ccccc2Br)c(O)c1CN1CCOCC1 | 32.8% | 1.6% | 42.3 | 16.7% |  |
| COc1cc(OC)c(C(=O)/C=C/c2ccccc2F)c(O)c1CN1CCN(C)CC1 | inactive | inactive | 44.9 | 35.3% | 19.2 |
| COc1cc(OC)c(C(=O)/C=C/c2ccccc2Br)c(O)c1CN1CCN(C)CC1 | 42% | 1.2% | 48.9 | 27.8% |  |
| COc1cc(OC)c(C(=O)/C=C/c2cccc(Br)c2)c(O)c1CN1CCN(C)CC1 | 75.4% | 1.4% | 33.3 | 37% |  |

Reference: ChEMBL document CHEMBL1153234, “Synthesis and biological evaluation of nitrogen-containing chalcones as possible anti-inflammatory and antioxidant agents” (Bioorg Med Chem Lett, 2010)
